Key:
[1] = assay type: physicochemical
Outline: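 Capacity factors from analytical reversed-phase HPLC retention times (diphenyl column; 0.1% TFA water/acetonitrile; linear 20–100% B over 40 min, 20 min re-equilibration). […] Linear logD–retention correlation gave calculated logD.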

[2] = Mouse pain assay following i.p. administration; assay type: in vivo; conditions: unpublished results of the authors
[3] = test system: 6 Hz corneal stimulation limbic seizure; conditions: cited from earlier work; for Anticonvulsant activity, mice protected/tested, 15' / Anticonvulsant activity, mice protected/tested, 30' / Anticonvulsant activity, mice protected/tested, 1h / Anticonvulsant activity, mice protected/tested, 2h / Anticonvulsant activity, mice protected/tested, 4h: 6 Hz, 32 mA, 4 mg/kg i.p.; for Anticonvulsant activity, mice protected/tested, 15': 15 min after administration; for Anticonvulsant activity, mice protected/tested, 30': 30 min after administration; for Anticonvulsant activity, mice protected/tested, 1h: 1 h after administration; for Anticonvulsant activity, mice protected/tested, 2h: 2 h after administration; for Anticonvulsant activity, mice protected/tested, 4h: 4 h after administration
[4] = CD, in the presence of 50% v/v 2,2,2-trifluoroethanol; cited from earlier work
human serum albumin = conditions: higher affinity of C8 versus C14; cited from earlier work
[5] = buffered 25% rat blood serum, 37 °C; cited from earlier work

Compound | chromatographic logD [1] | Anticonvulsant activity, mice protected/tested, 15' [3] | Anticonvulsant activity, mice protected/tested, 30' [3] | Anticonvulsant activity, mice protected/tested, 1h [3] | Anticonvulsant activity, mice protected/tested, 2h [3] | Anticonvulsant activity, mice protected/tested, 4h [3] | α-helix content [4] | further results
CCCCCCCC(=O)NCCCC[C@H](NC(=O)[C@H](CCCCN)NC(=O)[C@H](CCCCN)NC(=O)[C@@H]1CCCN1C(=O)CNC(=O)[C@H](CC(C)C)NC(=O)[C@H](CC(C)C)NC(=O)[C@H](Cc1ccc(O)cc1)NC(=O)CNC(=O)[C@H](C)NC(=O)[C@H](CO)NC(=O)[C@H](CC(N)=O)NC(=O)[C@H](CC(C)C)NC(=O)[C@@H](NC(=O)[C@H](Cc1c[nH]c2ccccc12)NC(=O)CNC)[C@@H](C)O)C(=O)N[C@@H](CCCCN)C(N)=O [Gal-B2-C8] | 0.78 |  |  |  |  |  |  | 
CCCCCCCCCCCCCCCCCC(=O)NCCCC[C@H](NC(=O)[C@H](CCCCN)NC(=O)[C@H](CCCCN)NC(=O)[C@@H]1CCCN1C(=O)CNC(=O)[C@H](CC(C)C)NC(=O)[C@H](CC(C)C)NC(=O)[C@H](Cc1ccc(O)cc1)NC(=O)CNC(=O)[C@H](C)NC(=O)[C@H](CO)NC(=O)[C@H](CC(N)=O)NC(=O)[C@H](CC(C)C)NC(=O)[C@@H](NC(=O)[C@H](Cc1c[nH]c2ccccc12)NC(=O)CNC)[C@@H](C)O)C(=O)N[C@@H](CCCCN)C(N)=O [Gal-B2-C18] | 1.35 |  |  |  |  |  |  | 
CCCCCCCCCCCCCCCC(=O)NCCCC[C@H](NC(=O)[C@H](CCCCN)NC(=O)[C@H](CCCCN)NC(=O)[C@@H]1CCCN1C(=O)CNC(=O)[C@H](CC(C)C)NC(=O)[C@H](CC(C)C)NC(=O)[C@H](Cc1ccc(O)cc1)NC(=O)CNC(=O)[C@H](C)NC(=O)[C@H](CO)NC(=O)[C@H](CC(N)=O)NC(=O)[C@H](CC(C)C)NC(=O)[C@@H](NC(=O)[C@H](Cc1c[nH]c2ccccc12)NC(=O)CNC)[C@@H](C)O)C(=O)N[C@@H](CCCCN)C(N)=O [Gal-B2] |  | 3/4 | 4/4 | 4/4 | 4/4 | 0/4 | 23% | analgesic activity [2]: comparable analgesic activities; anticonvulsant ED50 ([3]; i.p., 6 Hz pharmacoresistant model of epilepsy): 0.8 mg/kg
CCCCCCCC(=O)O [octanoic acid] |  |  |  |  |  |  |  | affinity to human serum albumin compared to the C14 (myristic acid) (human serum albumin): 11 fold
(Sar)WTLNSAGYLLGPKKKK [Gal-(K)4, reference compound] |  | 0/4 | 3/4 | 1/3 | 0/3 | 0/4 | 14% | 
Gal(1-16): unmodified Gal(1-16) analog |  |  |  |  |  |  |  | half-time in 25% rat serum [5]: 7.8 min

From PMC2765488 (Journal of medicinal chemistry, 2009)
